A short description of data set [1]: Virus rating for antiviral activity against Herpes simplex virus 1 HF infected in human Hep2 cells assessed as inhibition of virus-induced cytopathic effect taking into account cytotoxicity against human Hep2 cells.
The subject of another data set is Human rhinovirus 1A. The experiment in a line: Antiviral activity against Human rhinovirus 1A 2060 infected in human KB cells assessed as inhibition of virus-induced cytopathogenicity measured at 4 days post-virus infection by Microtest 2 plate based microscopic analysis. In kind it is functional, organism-based. The gist of the method: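 Rhinovirus in KB cells under BME with 5% fetal bovine serum, challenged at 32 CCID50 per well alongside compound. Seven half-log concentrations spanning cytotoxic to noncytotoxic, triplicate. Cell, virus and drug-cytotoxicity controls included. Plates sealed, held at 33 °C. Cpe reduction examined microscopically after 4 days; virus rating (VR) computed from cpe inhibition and cytotoxicity.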

In a further data set the test system is Human alphaherpesvirus 1. The experiment in a line: Antiviral activity against Herpes simplex virus 1 HF infected in human Hep2 cells assessed as inhibition of virus-induced cytopathogenicity measured at 4 days post-virus infection by Microtest 2 plate based microscopic analysis. Conditions: HEp-2. In kind it is functional, organism-based. The gist of the method: (§1)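 Cells pregrown in microplates in BME (double vitamins/amino acids, 5% FBS). Medium replaced with compound-containing medium plus virus giving 32 CCID50 per well. Seven concentrations, half-log steps from cytotoxic to noncytotoxic, in triplicate. Cell, virus and cytotoxicity controls run alongside. Incubated 37 °C; cpe reduction judged microscopically at 4 days. Virus rating (VR) derived from cpe inhibition and cytotoxicity.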

In the next data set the test system is Human alphaherpesvirus 3. The experiment in a line: Antiviral activity against Varicella zoster virus Ellen infected in human WI-38 cells assessed as inhibition of virus-induced cytopathogenicity measured at 7 days post-virus infection by […] microscopic analysis. In kind it is functional, organism-based. Summed up: (§2)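 Diploid human embryonic lung fibroblasts, 7-day-old monolayers in tubes, MEM plus 2% fetal bovine serum. Compound added in fresh medium (triplicate), then ~32 CCID50 virus per culture. Incubated 37 °C; medium replaced with fresh drug-containing medium at 48 h and again 48 h later. Cytotoxicity, virus and cell controls included. Cpe scored microscopically at day 7; virus rating (VR) calculated from cpe inhibition and drug cytotoxicity.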

In another data set the test system is Human adenovirus 2. Nature of the data set: Antiviral activity against Human adenovirus 2 Adenoid-6 infected in human KB cells assessed as inhibition of virus-induced cytopathogenicity measured at 4 days post-virus infection by Microtest 2 plate based microscopic analysis. In kind it is functional, organism-based. The gist of the method:
as §1

The test system of another data set is Cytomegalovirus. Nature of the data set: Antiviral activity against Cytomegalovirus AD 169 infected in human WI-38 cells assessed as inhibition of virus-induced cytopathogenicity measured at 7 days post-virus infection by […] microscopic analysis. In kind it is functional, organism-based. Summed up: as §2
Data set [2] concerns Respiratory syncytial virus. The experiment in a line: Antiviral activity against Respiratory syncytial virus Long infected in human Hep2 cells assessed as inhibition of virus-induced cytopathogenicity measured at 4 days post-virus infection by Microtest 2 plate based microscopic analysis. The settings on record: HEp-2. In kind it is functional, organism-based. The gist of the method: as §1

Activity calls are given as the source filed them. The calls are words filed in the database; no cut-off is given here.

Regarding `Nc1ncnc2c1ncn2[C@H]1O[C@H](CO)[C@@H](O)[C@@H]1O`, the virus rating in data set [1] was 0.6.
For `CSc1nc(N)c2ncn([C@H]3O[C@H](CO)[C@@H](O)[C@@H]3O)c2n1`, the inhibition result (in the data set on Human rhinovirus 1A; with Human alphaherpesvirus 1; in the data set with Human alphaherpesvirus 3; with Human adenovirus 2; in the data set with Cytomegalovirus; in data set [2]) was “inactive” each time.
Take `COc1nc(N)c2nnn([C@H]3O[C@H](CO)[C@@H](O)[C@@H]3O)c2n1`: the inhibition result (in the data set with Human rhinovirus 1A; in the data set on Human alphaherpesvirus 1; in the data set on Human alphaherpesvirus 3; in the data set with Human adenovirus 2; in the data set on Cytomegalovirus; in data set [2]) was “inactive” throughout.
Consider `Nc1ncnc2c1nnn2[C@H]1O[C@H](CO)[C@@H](O)[C@@H]1O`, for which the virus rating in data set [1] is 1.
Regarding `CSc1nc(N)c2nnn([C@H]3O[C@H](CO)[C@@H](O)[C@@H]3O)c2n1`, the inhibition result (in the data set with Human rhinovirus 1A; in the data set on Human alphaherpesvirus 1; in the data set with Human alphaherpesvirus 3; in the data set with Human adenovirus 2; with Cytomegalovirus; in data set [2]) was “inactive” throughout.
With `NNc1nc(N)c2nnn([C@H]3O[C@H](CO)[C@@H](O)[C@@H]3O)c2n1`, the inhibition result (in the data set on Human rhinovirus 1A; in the data set with Human alphaherpesvirus 1; with Human alphaherpesvirus 3; in the data set on Human adenovirus 2; in the data set on Cytomegalovirus; in data set [2]) was “inactive” each time.
As for `CS(=O)(=O)c1nc(N)c2nnn([C@H]3O[C@H](CO)[C@@H](O)[C@@H]3O)c2n1`, the inhibition entry (in the data set with Human rhinovirus 1A; in the data set on Human alphaherpesvirus 1; in the data set on Human alphaherpesvirus 3; with Human adenovirus 2; in the data set with Cytomegalovirus; in data set [2]) was “inactive” throughout.
In the case of `COc1nc(N)c2ncn([C@H]3O[C@H](CO)[C@@H](O)[C@@H]3O)c2n1`, the inhibition result (in the data set with Human rhinovirus 1A; in the data set with Human alphaherpesvirus 1; in the data set with Human alphaherpesvirus 3; in the data set on Human adenovirus 2; in the data set with Cytomegalovirus; in data set [2]) was “inactive” each time.
`NNc1nc(N)c2ncn([C@H]3O[C@H](CO)[C@@H](O)[C@@H]3O)c2n1`: the inhibition entry (with Human rhinovirus 1A; in the data set on Human alphaherpesvirus 1; in the data set with Human alphaherpesvirus 3; in the data set on Human adenovirus 2; with Cytomegalovirus; in data set [2]) was “inactive” in each case.
Turning to `[N-]=[N+]=Nc1nc(N)c2nnn([C@H]3O[C@H](CO)[C@@H](O)[C@@H]3O)c2n1`, the inhibition entry (in the data set on Human rhinovirus 1A; in the data set on Human alphaherpesvirus 1; in the data set with Human alphaherpesvirus 3; with Human adenovirus 2; with Cytomegalovirus; in data set [2]) was “inactive” each time.

Source of the values: ChEMBL document CHEMBL3244246, “2-Substituted derivatives of 9-alpha-D-arabinofuranosyladenine and 9-alpha-D-arabinofuranosyl-8-azaadenine” (J Med Chem, 1977).
